CSN deneddyl inh: blocks human CSN-mediated cullin deneddylation. Purified CSN, SCF-Nedd8-OG deneddylation, fluorescence polarization. 360,000 compounds, 0.38% hits. inhibition, % at 12.5 µM. Q92905;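 active = pattern-corrected inhibition above about 35%, with an unprinted fluorescence ratio check between 0.5 and 1.5, limit read from the data, passing the limit was not always enough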
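Assay system: purified human Csn5 enzyme expressed in HEK293T cells; Input: 0.24 nM Csn5 enzyme, final concentration; Reagent: 10 nM SCFSkp2-Nedd8OG; Compound dosing: 12.5 µM single point; Times: reaction 90 min, room temperature; Technique: fluorescence polarization readout.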
SUMO1-SIM PPI: SUMO1-SIM interaction modulation; P63165; SUMO1 binding to a labelled peptide, TR-FRET, 1 h; inhibition, % at 20 µM; 360,000 compounds, 0.33% hits; AID 602429; in the data active = inhibition above about 37%
LMPTP inh: blocks human LMPTP phosphatase | P24666 | recombinant LMPTP-A, OMFP fluorogenic substrate, fluorescence intensity | inhibition, % at 20 µM | 360,000 compounds, 0.22% hits;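 active = compounds that cut the enzyme signal by at least half of the control window in the single-dose screen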
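test system = LMPTP-A | amount = 0.625 nM LMPTP-A final | reagent = fluorogenic phosphatase substrate OMFP at 400 µM final | incubation = 50 min at room temperature | benchmarks = no-enzyme low control, uninhibited high control | medium = Bis-Tris pH 6.0, DTT, detergent | signal = fluorescence intensity of OMFP turnover product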
Scp1 inh: Scp-1 (human) phosphatase inhibition; Q9GZU7; Recombinant Scp1, phosphopeptide, malachite green phosphate absorbance; inhibition, % at 20 µM; 340,000 compounds, 0.88% hits; AID 493091;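 active = inhibition above about 50% at 20 µM, limit read from the data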
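Incubation: 45 min enzyme reaction at room temperature / System: truncated SCP-1 phosphatase (76-261aa) / Reagent: Phospho 17-mer peptide substrate / Buffer or medium: Acidic Tris acetate buffer with magnesium and detergent / Signal: absorbance at 630 nm / Doses: one concentration, 20 µM, with 1.0% DMSO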
STEP block: STEP (human) phosphatase inhibition. 360,000 compounds, 0.25% hits. P54829. AID 588621. inhibition, % at 20 µM. recombinant STEP, OMFP fluorogenic substrate, fluorescence;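 active = inhibition at 20 µM, scaled per plate between control wells, above about 37%, limit read from the data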
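Material: STEP (striatal-enriched tyrosine phosphatase) enzyme, cell-free; Compound dosing: 20 µM single dose in 1% DMSO; Technique: fluorescence read at 480 nm ex / 540 nm em; Times: reaction 20 min, ambient temperature; Medium: 50 mM Bis-Tris pH 6.0 with 2.5 mM DTT and 0.005% Tween 20; Also added: OMFP at 25 µM.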
DNMT1 inh: blocks human DNA methyltransferase DNMT1 | DNMT1 molecular beacon, Hinp1I cleavage, fluorescence | inhibition (reported as % activation of signal), % at 10 µM | 360,000 compounds, 0.83% hits | AID 588458; in the data active = inhibition above about 50%
Target sequence (P26358 504-1616 limits assumed): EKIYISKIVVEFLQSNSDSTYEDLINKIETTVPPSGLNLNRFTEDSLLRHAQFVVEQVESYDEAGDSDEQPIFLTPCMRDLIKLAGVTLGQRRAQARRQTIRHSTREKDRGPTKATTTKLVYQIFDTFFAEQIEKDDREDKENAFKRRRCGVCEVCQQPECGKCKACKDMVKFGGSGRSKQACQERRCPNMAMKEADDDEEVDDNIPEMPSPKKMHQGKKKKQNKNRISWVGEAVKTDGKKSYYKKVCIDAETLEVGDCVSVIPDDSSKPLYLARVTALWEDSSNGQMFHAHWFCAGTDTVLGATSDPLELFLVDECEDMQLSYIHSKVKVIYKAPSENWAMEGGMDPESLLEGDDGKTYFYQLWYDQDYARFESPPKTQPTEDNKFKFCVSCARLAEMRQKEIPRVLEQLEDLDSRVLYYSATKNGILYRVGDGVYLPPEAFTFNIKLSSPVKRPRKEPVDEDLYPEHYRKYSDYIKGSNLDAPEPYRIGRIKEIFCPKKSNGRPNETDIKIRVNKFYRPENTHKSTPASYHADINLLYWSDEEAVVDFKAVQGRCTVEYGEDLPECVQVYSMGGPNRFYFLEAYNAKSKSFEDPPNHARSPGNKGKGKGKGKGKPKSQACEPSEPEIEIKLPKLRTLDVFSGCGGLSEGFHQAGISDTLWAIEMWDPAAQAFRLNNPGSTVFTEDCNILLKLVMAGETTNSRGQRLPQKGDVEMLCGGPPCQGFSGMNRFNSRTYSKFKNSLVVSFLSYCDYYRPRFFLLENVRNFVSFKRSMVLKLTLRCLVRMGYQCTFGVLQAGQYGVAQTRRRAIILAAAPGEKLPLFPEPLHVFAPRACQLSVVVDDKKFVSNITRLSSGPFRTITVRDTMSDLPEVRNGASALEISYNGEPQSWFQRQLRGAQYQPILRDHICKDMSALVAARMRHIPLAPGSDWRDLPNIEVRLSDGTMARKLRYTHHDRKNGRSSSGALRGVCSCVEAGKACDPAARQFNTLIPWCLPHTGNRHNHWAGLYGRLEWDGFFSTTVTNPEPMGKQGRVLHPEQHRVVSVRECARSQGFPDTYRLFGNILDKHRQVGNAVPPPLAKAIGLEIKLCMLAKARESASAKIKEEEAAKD
Numbers stand for hits. Sampled rows, rich in hits. Any-hit rate of the full collection: about 2%.

How did CCc1cccc(OCC(=O)Nc2cc(S(=O)(=O)N3CCOCC3)ccc2N2CCCC2)c1 do in these assays?
CSN deneddyl inh: inactive; SUMO1-SIM PPI: inactive; LMPTP inh: inactive; Scp1 inh: inactive; STEP block: inactive; DNMT1 inh: inactive

Results for Oc1cccc(CN2CCOCC2)c1O ?
CSN deneddyl inh: inactive; SUMO1-SIM PPI: inactive; LMPTP inh: inactive; Scp1 inh: inactive; STEP block: inactive; DNMT1 inh: inactive

What do the screens show for `COC(=O)[C@H](C)N(Cc1ccc(Cl)c(Cl)c1)S(=O)(=O)CCN1CCCC1`?
CSN deneddyl inh: inactive; SUMO1-SIM PPI: inactive; LMPTP inh: inactive; Scp1 inh: inactive; STEP block: inactive; DNMT1 inh: inactive

What do the screens show for `CC(=O)Nc1ccc(CNc2nc(NCC3CC3)nc3ccsc23)cc1`?
CSN deneddyl inh: inactive; SUMO1-SIM PPI: inactive; LMPTP inh: 60; STEP block: inactive; DNMT1 inh: inactive

Results for O=C(Nc1ccc(S(=O)(=O)Nc2nccs2)cc1)c1ccc(N2C(=O)c3ccccc3C2=O)cc1 ?
CSN deneddyl inh: 67; SUMO1-SIM PPI: inactive; LMPTP inh: inactive; Scp1 inh: inactive; STEP block: inactive; DNMT1 inh: inactive

How did Cc1nnsc1C(=O)N/N=C/c1ccccc1 do in these assays?
CSN deneddyl inh: inactive; SUMO1-SIM PPI: inactive; LMPTP inh: inactive; Scp1 inh: inactive; STEP block: inactive; DNMT1 inh: inactive

What do the screens show for `CN1CCN(CC(=O)n2c3c(c4ccccc42)CCCC3)CC1`?
CSN deneddyl inh: 39; SUMO1-SIM PPI: inactive; LMPTP inh: inactive; Scp1 inh: inactive; STEP block: inactive; DNMT1 inh: inactive

How did C#CCOCCOCCOCCNc1nc(N2CCN(C(=O)CCCCCCCCCCNC(=O)[C@H](CO)n3cc(CCCSC)nn3)CC2)nc(N2CCN(C(=O)CCCCCCCCCCNC(=O)[C@H](CCCN=C(N)N)n3cc(C[C@@H](C)CC)nn3)CC2)n1 do in these assays?
CSN deneddyl inh: 131; SUMO1-SIM PPI: 90; LMPTP inh: inactive; Scp1 inh: 63; STEP block: inactive; DNMT1 inh: inactive

How did C[C@H](O)[C@@]1(O)CC[C@H]2[C@@H]3CC[C@@H]4C[C@H](O)CC[C@]4(C)[C@H]3CC[C@@]21C do in these assays?
CSN deneddyl inh: inactive; SUMO1-SIM PPI: inactive; LMPTP inh: inactive; Scp1 inh: inactive; STEP block: inactive; DNMT1 inh: inactive

What do the screens show for `CCOC(=O)C1CCN(C(=O)COC(=O)c2ccccc2C(=O)c2ccc(Cl)cc2)CC1`?
CSN deneddyl inh: inactive; SUMO1-SIM PPI: inactive; LMPTP inh: inactive; Scp1 inh: inactive; STEP block: inactive; DNMT1 inh: inactive

What do the screens show for `COC(=O)c1cccnc1SCc1ccccc1`?
CSN deneddyl inh: inactive; SUMO1-SIM PPI: inactive; LMPTP inh: inactive; Scp1 inh: inactive; STEP block: inactive; DNMT1 inh: inactive

Results for O=C(O)c1ccc2c(=O)n3c(nc2c1)/C(=C/c1cccc(O)c1)CC3 ?
CSN deneddyl inh: inactive; SUMO1-SIM PPI: inactive; LMPTP inh: inactive; Scp1 inh: inactive; STEP block: inactive; DNMT1 inh: inactive

What do the screens show for `CCOc1ccc2c(ccc(/C=C/c3cc(C)c4cccnc4c3O)[n+]2C)c1`?
CSN deneddyl inh: inactive; SUMO1-SIM PPI: inactive; LMPTP inh: 76; Scp1 inh: 52; STEP block: inactive; DNMT1 inh: inactive

Results for Nc1nc(SCc2ccccc2)c2ncn(C3OC(CO)C(O)C3O)c2n1 (stereo not drawn) ?
CSN deneddyl inh: inactive; SUMO1-SIM PPI: inactive; LMPTP inh: inactive; Scp1 inh: inactive; STEP block: inactive; DNMT1 inh: inactive

What do the screens show for `O=C(O)c1cccc2c1Cc1cc(Cl)ccc1-2`?
CSN deneddyl inh: inactive; SUMO1-SIM PPI: inactive; LMPTP inh: inactive; Scp1 inh: inactive; STEP block: inactive; DNMT1 inh: inactive

What do the screens show for `CCc1ccc(C=C2SC(=S)N(CCCC(=O)Nc3ccc(C(=O)O)cc3)C2=O)cc1`?
CSN deneddyl inh: inactive; SUMO1-SIM PPI: inactive; LMPTP inh: 59; STEP block: inactive; DNMT1 inh: inactive

Results for CN1CCN(C2=C(Cl)C(=O)c3ccccc3C2=O)CC1 ?
CSN deneddyl inh: inactive; SUMO1-SIM PPI: 62.3; LMPTP inh: inactive; Scp1 inh: inactive; STEP block: inactive; DNMT1 inh: 87.3

What do the screens show for `N#Cc1c(NC(=O)CSc2nnc(-c3ccccc3)o2)sc2c1CCCC2`?
CSN deneddyl inh: inactive; SUMO1-SIM PPI: inactive; LMPTP inh: 77; Scp1 inh: inactive; STEP block: inactive; DNMT1 inh: inactive

How did COC(=O)c1sc(NC(=O)c2ccncc2)nc1C do in these assays?
CSN deneddyl inh: inactive; SUMO1-SIM PPI: inactive; LMPTP inh: inactive; Scp1 inh: inactive; STEP block: inactive; DNMT1 inh: inactive

How did CCOc1cc(OCC)cc(C(=O)N2CCC[C@H]2C(=O)N2CCC[C@H]2C(=O)N(C)Cc2ccccc2)c1 do in these assays?
CSN deneddyl inh: inactive; SUMO1-SIM PPI: 59; LMPTP inh: inactive

What do the screens show for `CC(=O)Oc1ccc(C(=O)Nc2cccc(C(=O)c3cccc(NC(=O)c4ccc(OC(C)=O)cc4)c3)c2)cc1`?
CSN deneddyl inh: 108; SUMO1-SIM PPI: inactive; LMPTP inh: inactive; Scp1 inh: inactive; STEP block: inactive; DNMT1 inh: inactive

What do the screens show for `CCc1nc(SCC(=O)NC2CC2)c2c(C)c(C)sc2n1`?
CSN deneddyl inh: inactive; SUMO1-SIM PPI: inactive; LMPTP inh: inactive; Scp1 inh: inactive; STEP block: inactive; DNMT1 inh: inactive

How did O=C(N/N=C/c1cc(Br)cc([N+](=O)[O-])c1O)c1ccc(NC(=O)c2ccc(F)cc2)cc1 do in these assays?
CSN deneddyl inh: inactive; SUMO1-SIM PPI: inactive; LMPTP inh: 61.2; Scp1 inh: 88.9; STEP block: 97.8; DNMT1 inh: inactive

How did CN(Cc1ccccc1)c1cc2c(c3c1ccn3C)C1CCC2O1 (stereo not drawn) do in these assays?
CSN deneddyl inh: inactive; SUMO1-SIM PPI: inactive; LMPTP inh: inactive; STEP block: inactive; DNMT1 inh: inactive

How did O=C(C[n+]1ccc(CCSc2ccc(F)cc2)cc1)c1ccccc1 do in these assays?
CSN deneddyl inh: 105; SUMO1-SIM PPI: inactive; LMPTP inh: 54; Scp1 inh: inactive; STEP block: inactive; DNMT1 inh: inactive

Results for CCCCN(C)CCNC(=O)C(NC(=O)C1CCC(C)CC1)C(C)C (stereo not drawn) ?
CSN deneddyl inh: inactive; SUMO1-SIM PPI: inactive; LMPTP inh: inactive; Scp1 inh: inactive; STEP block: inactive; DNMT1 inh: inactive

How did Cc1ccc(-c2nc3c(c(=O)c4ccccc4n3C)c(=O)n2-c2ccc(F)cc2)cc1 do in these assays?
CSN deneddyl inh: inactive; SUMO1-SIM PPI: inactive; LMPTP inh: inactive; Scp1 inh: inactive; STEP block: inactive; DNMT1 inh: inactive

How did NC(=S)Cc1nc(-c2ccccc2)cs1 do in these assays?
CSN deneddyl inh: inactive; SUMO1-SIM PPI: inactive; LMPTP inh: inactive; Scp1 inh: inactive; STEP block: inactive; DNMT1 inh: 50.4

What do the screens show for `COc1cc2c(C#N)c(N3CCc4ccccc4C3)nc(N)c2c(N)n1`?
CSN deneddyl inh: inactive; SUMO1-SIM PPI: 47; LMPTP inh: inactive; Scp1 inh: inactive; STEP block: inactive; DNMT1 inh: inactive

Results for COc1ccc(N=Cc2cc(Cc3ccccc3Cl)cc([N+](=O)[O-])c2O)cc1OC ?
CSN deneddyl inh: inactive; SUMO1-SIM PPI: inactive; LMPTP inh: inactive; Scp1 inh: 67; STEP block: inactive; DNMT1 inh: inactive

Screening results as filed in PubChem.
